Source: the RNAGym collection of RNA variant scans (doi:10.1126/science.aae0568)
Fewer inactive variants are shown than the library holds.

B1: tRNA (parent)
chain: GUUCCGUUGGCGUAAUGGUAACGCGUCUCCCUCCUAAGGAGAAGACUGCGGGUUCGAGUCCCGUACGGAACG

Variants of: B1
Assay: yeast fitness relative to wild type (ratio to wild type); higher = fitter; tRNA-Arg(CCU), competitive growth, 37 C, YPD
In short: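 Genotype frequency changes were the basis for Darwinian fitness relative to wild type. The frequencies came from 100-nucleotide paired-end sequencing of gene amplicons from the start population and each end population of pooled yeast strains with tRNA-Arg(CCU) gene variants at the native locus. Competition ran in YPD at 37°C for 24 hours in six replicates, genotypes needed ≥ 100 starting reads, and estimates < 0.5 were set to 0.5.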

Which yeast fitness does the source give for GUUUCGUUGGCGUAAUGGUAACGCGUCUCCCUCCUAAGGAGACGACUGCGGGUUCGAGUCCCGUACAGAACG [C4U A43C G67A] here?
The yeast fitness was 0.733.

With GUUUCGUUGGCGUAAUGGUAACGCGUCUCCCUCCUAAGGAGACGACUGCGGGUUCGAGUCCUGUACGGAACG [C4U A43C C62U] as the variant, how does the yeast fitness read?
Its yeast fitness is 0.965.

For GUUUCGUUGGCGUAAUGGUAACGCGUCUCCCUCCUAAGGAGAAGACUGCGGGUUCGAGUCCCGUACGGCACG [C4U A69C], which yeast fitness is on record?
The yeast fitness was 1.02.

Which yeast fitness does the source give for GUUUCGUUGGCGUAAUGGUAACGCGUCUCCCUCCUAAGGAGAAGACUGCGGGUUCGAGUCCCGUACGGUACG [C4U A69U] here?
Its yeast fitness is 1.02.

With GUUUCGUUGGCGUAAUGGUAACGCGUCUCCCUCCUUAGGAGAAGACUGCGGGUUAGAGUCCCGUACGGAACG [C4U A36U C55A] as the variant, how does the yeast fitness read?
Its yeast fitness is 0.659.

For GUUUCGUUGGCGUAAUGGUAACGCGUCUCCCUCCUAAGGAGAAGUCUGCGGGUUCGAGUCCCGUAUGGAACG [C4U A45U C66U], which yeast fitness is on record?
Its yeast fitness is 0.656.

Which yeast fitness does the source give for GUUUCGUUGGCGUAAUGGUAACGCGUCUCCCUCCUAGGGAGAAGUCUGCGGGUUCGAGUCCCGUACGGAACG [C4U A37G A45U] here?
The yeast fitness was 0.707.

Which yeast fitness does the source give for GUUUCGUUGGCGUAAUGGUAACGCGUCUCCCUCCUAAGGAGAAGACUGCGGGUUCGCGUCCUGUACGGAACG [C4U A57C C62U] here?
Its yeast fitness is 0.601.

For GUUUAGUUGGCGAAAUGGUAACGCGUCUCCUUCUUAAGGAGAAGACUGCGGGUUCGAGUCCCGUACGGAACG [C4U C5A U13A C31U C34U], which yeast fitness is on record?
Its yeast fitness is 0.544.

With GUUUCGUUGGCGUAAUGGUAACGCGUCUCCCUCCUAAGGAGAAGUCUGCGGGUUCGAGUCCCGUACGGAACG [C4U A45U] as the variant, how does the yeast fitness read?
The yeast fitness was 0.968.

Which yeast fitness does the source give for GUUUCGUUGGCGUAAUGGUAACGCGUCUCCCUCCUAAGGAGAAGCCUGCGGGUUCGAGUGCCGUACGGGACG [C4U A45C C60G A69G] here?
Its yeast fitness is no more than 0.5.

Which yeast fitness does the source give for GUUUCGUUGGCGUAAUGGUAACGCGUCUCCCUCCUAAGGAGAAGGCUGCGAGUUCGAGUCCCGUACAGAACG [C4U A45G G51A G67A] here?
Its yeast fitness is no more than 0.5.

For GUUUCGUUGGCGUAAUGGUAACGCGUCUCCCUCCUAAGGGGGAGACUGCGGGUUCGCGUCCCGUAUGGAACG [C4U A40G A42G A57C C66U], which yeast fitness is on record?
Its yeast fitness is no more than 0.5.

Which yeast fitness does the source give for GUUUAGUUGGCGUAAUGGUAACGCGUCUCCCUCCUAAGGAGAAGACUGCGGGUUCGAGUACUGCACGACACG [C4U C5A C60A C62U U64C G68A A69C] here?
The yeast fitness was 0.579.

With GUUUCGUUGGCGUAAUGGUAACGCGUCUCCCUCCUAAGGAGUAGACUGCGGGUUCGAGUCACGUCCGGAACG [C4U A42U C61A A65C] as the variant, how does the yeast fitness read?
Its yeast fitness is no more than 0.5.

With GUUUCGUUGGCGUAAUGGUAACGCGUCUCCCUCCUAAGGAGACGACUGCGAGUUCGAGUCCCGUACGUAACG [C4U A43C G51A G68U] as the variant, how does the yeast fitness read?
The yeast fitness was 0.623.

With GUUUCGUUGGCGUAAUGGUAACGCGUCUCCCUCCUAAGGAGAAGACUGCGGGUUCGCGUCUCGUACGGAUCG [C4U A57C C61U A70U] as the variant, how does the yeast fitness read?
Its yeast fitness is no more than 0.5.

With GUUUCGUUGGCGUAAUGGUAACGCGUCUCCCUCCUAAGGAGGAGACUGCGGGUUCGUGUCCCGUACGGAACG [C4U A42G A57U] as the variant, how does the yeast fitness read?
The yeast fitness was 0.551.

With GUUUCGUUGGCGUAAUGGUAACGCGUCUCCCUCCUAAGGAGUAGACUGGGGGUUCGAGUCCCGUACGGAACG [C4U A42U C49G] as the variant, how does the yeast fitness read?
The yeast fitness was 0.543.

Which yeast fitness does the source give for GUUUCGUUGGCGUAAUGGUAACGCGUCUCCCUCCUGAGGAGAAGACUGCGGGUUCGAGUCCCGUACGGAACG [C4U A36G] here?
The yeast fitness was 1.02.

Which yeast fitness does the source give for GUUUCGUUGGCGUAAUGGUAACGCGUCUCCCUCCUUAGGAGAAGACUGCGGGUUCGAGUCCCGUACGGAACG [C4U A36U] here?
The yeast fitness was 0.82.

For GUUUCGUUGGCGUAAUGGUAACGCGUCUCCCUCCUACGGAGAAGACUGCCGGUUCGAGUCCCGUACGGAACG [C4U A37C G50C], which yeast fitness is on record?
The yeast fitness was no more than 0.5.

Which yeast fitness does the source give for GUUUCGUUGGCGUAAUGGUAACGCGUCUCCCUCCUAAGGAGGAGACUGCGGGUUCGAGUCCCGUACGGCACG [C4U A42G A69C] here?
Its yeast fitness is 0.636.

Which yeast fitness does the source give for GUUUCGUUGGCGUAAUGGUAACGCGUCUCCCUCCUAUGGAGAAGACUGCGGCUUCGAGUCCCGUCCGGAACG [C4U A37U G52C A65C] here?
Its yeast fitness is no more than 0.5.

Which yeast fitness does the source give for GUUUCGUUGGCGUAAUGGUAACGCGUCUCCCUCCUAAGGAGAAGACUGCGGGUUCGUGCCCCGUACGGAACG [C4U A57U U59C] here?
The yeast fitness was 0.54.

For GUUUCGUUGGCGUAAUGGUAACGCGUCUCCCUCCUUAGGAGAAGACUGCGGGUUCGAGUCCCGUACGAAACG [C4U A36U G68A], which yeast fitness is on record?
Its yeast fitness is no more than 0.5.

For GUUUCGUUGGCGUAAUGGUAACGCGUCUCCCUCCUUAGGAGAAGACCGCGGGUUCGAGUCCCGUACGGAACG [C4U A36U U47C], which yeast fitness is on record?
Its yeast fitness is no more than 0.5.

With GUUUCGUUGGCGUAAUGGUAACGCGUCUCCCUCCUAAGGAGAAGCCUGCGGGUUUGAGUCCCGUACGCAACG [C4U A45C C55U G68C] as the variant, how does the yeast fitness read?
The yeast fitness was no more than 0.5.

For GUUUCGUUGGCGUAAUGGUAACGCGUCUCCCUCCUGAGAAGAAGACUGCGGGUUCGAGUCCCGUACAGAACG [C4U A36G G39A G67A], which yeast fitness is on record?
Its yeast fitness is no more than 0.5.

For GUUUCGUUGGCGUAAUGGUAACGCGUCUCCCUCCUACGGAGAAGACUGUGGGUUCGAGUGCCGUACGGAACG [C4U A37C C49U C60G], which yeast fitness is on record?
Its yeast fitness is no more than 0.5.

Which yeast fitness does the source give for GUUUCGUUGGCGUAAUGGUAACGCGUCUCCCUCCUGAGGAGAACACUGCGGGUUCGAGUCCCGUACGGUACG [C4U A36G G44C A69U] here?
Its yeast fitness is 0.635.

For GUUUCGUUGGCGUAAUGGUAACGCGUCUCCCUCCUAUGGAGAAGACUGCGGGUUCGAGUCCCGUACGGAACG [C4U A37U], which yeast fitness is on record?
The yeast fitness was 0.676.

With GUUUAGUUGGCGAAAUGGUAACGCGUCUCCUUCUUAAGGAGAAGACUGCGGGUUAGAAUCCCGUACGGAACG [C4U C5A U13A C31U C34U C55A G58A] as the variant, how does the yeast fitness read?
Its yeast fitness is no more than 0.5.

For GUUUCGUUGGCGUAAUGGUAACGCGUCUCCCUCCUAAGGAGAAGACUGCGGGUUCGAGUCCCGUGUGGAACG [C4U A65G C66U], which yeast fitness is on record?
The yeast fitness was 0.787.

Which yeast fitness does the source give for GUUUAGUUGGCGUAAUGGUAGCGCGUCUCCCUCCUAAGGAGAUGAUUGCGCGUUUGAGUCCCGUCCGGAACG [C4U C5A A21G A43U C46U G51C C55U A65C] here?
The yeast fitness was no more than 0.5.

For GUUUAGUUGGCGUAAUGGUAACGCGUCUCCCUCCUAAGGAGAAGACUGCGGGUUCGAGUGCCGUACGGAACG [C4U C5A C60G], which yeast fitness is on record?
Its yeast fitness is no more than 0.5.

For GUUUCGUUGGCGUAAUGGUAACGCGUCUCCCUCCUAAGGAGAAGACUGCGGGUUCGGGUCUCGUACGGAACG [C4U A57G C61U], which yeast fitness is on record?
Its yeast fitness is 0.675.

With GUUUCGUUGGCGUAAUGGUAACGCGUCUCCCUCCUAAGGAGCAGACUGCGGGUUCGAGUCCCGUACGGUACG [C4U A42C A69U] as the variant, how does the yeast fitness read?
Its yeast fitness is 0.633.
